Laboratory results taken from ChEMBL document CHEMBL5321273, “Bicyclic Peptide Library Screening for the Identification of Gαi Protein Modulators” (J Med Chem, 2023).
Active and inactive are the calls of the source. No cut-off for these calls is given here.

Columns and labels:
HeLa [1] = test: Cytotoxicity against human HeLa cells assessed as reduction in cell viability upto 80 uM incubated for overnight by MTT assay; format: toxicity, cell-based
HeLa [2] = test: Modulation of Galphai in forskolin-stimulated human HeLa cells assessed as adenylyl cyclase mediated decrease in cAMP level at 2.5 to 10 uM incubated for 30 mins by BRET analysis relative to control; format: cell-based; conditions: dose 2.5-10 µM
How it was run: (§1)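 HeLa cells in DMEM/10% FBS transfected with Gαi(C351I) or pcDNA plus modified CAMYEL cAMP BRET sensor; replated 40K/well; peptide (10, 5, 2.5 μM final, assay buffer pH 8.0) 30 min RT; 100 μM IBMX + 10 μM CTZ added, luminescence 7 min; then Fsk, BRET 15 min; AUC normalized to no-peptide; triplicates.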

[3] = target: T1, Guanine nucleotide-binding protein G(i) subunit alpha-1 (Homo sapiens, UniProt P63096); test: Binding affinity to N-terminal 6His-tagged GDP-bound Galphai1 (unknown origin) expressed in Escherichia coli BL21 (DE3) assessed as dissociation constant by SPR analysis
How it was run: (§2)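 SPR: Gαi1 loaded with GDP or GMPPNP immobilized on sensor chip by amine coupling; peptides flowed over at varying concentrations; KD determined. Reverse orientation (peptide immobilized, protein flowed) also run.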

HeLa [4] = test: Modulation of Galphai in isoproterenol-stimulated human HeLa cells assessed as effect on cAMP level at 2.5 to 5 uM incubated for 30 mins by BRET analysis relative to control; format: cell-based; conditions: dose 2.5-5 µM
How it was run: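 CAMYEL BRET in HeLa cells transfected with β2-AR plus modified CAMYEL; peptide (10, 5, 2.5 μM final) 30 min RT in pH 8.0 assay buffer; IBMX 100 μM + CTZ 10 μM, 7 min read; isoproterenol added, BRET 15 min; AUC normalized to untreated; triplicates.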

HeLa [5] = test: Modulation of Galphai in human HeLa cells assessed as hetero-trimer reassociation by measuring effect on phosphorylated ERK level at 2.5 uM incubated for 30 mins by immunoblotting analysis; format: cell-based
NG108-15 [6] = test: Modulation of Galphai in forskolin/DADLE-stimulated NG108-15 cell membrane expressing human beta2-AR co-expressing mu-opioid receptor assessed as increase in cAMP level at 10 uM relative to control; format: cell membranes
How it was run: (§3)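 Cell-free AC assay on membranes from NG108–15 hybrid cells stably expressing human β2-AR; peptides 10 μM; cAMP production stimulated with Fsk or Fsk + DADLE; read by ELISA; values as percent of untreated control; n = 3, SD.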

HeLa [7] = test: Modulation of Galphai in forskolin-stimulated human HeLa cells assessed as adenylyl cyclase mediated increase in cAMP level at 2.5 uM incubated for 30 mins by BRET analysis relative to control; format: cell-based; how it was run: as §1
HeLa [8] = test: Modulation of Galphai in human HeLa cells assessed as hetero-trimer reassociation by measuring effect on total ERK level at 2.5 uM incubated for 30 mins by immunoblotting analysis; format: cell-based
HeLa [9] = test: Modulation of Galphai in human HeLa cells assessed as hetero-trimer reassociation by measuring effect on total Akt level at 2.5 uM incubated for 30 mins by immunoblotting analysis; format: cell-based
NG108-15 [10] = test: Modulation of Galphai in forskolin-stimulated NG108-15 cell membrane expressing human beta2-AR co-expressing […] receptor assessed as increase in cAMP level at 10 uM relative to control; format: cell membranes; how it was run: as §3
[11] = Stability in human plasma at 1 mM measured upto 180 mins by HPLC analysis; format: ADME, cell-free; conditions: 3 h, 1000 µM
HeLa [12] = test: Modulation of Galphai in human HeLa cells assessed as hetero-trimer reassociation by measuring decrease in free G-beta/gamma dimer level at 2.5 uM incubated for 30 mins by BRET analysis; format: cell-based; conditions: filed as modulator
How it was run: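 Free Gβγ BRET using Rluc-fused GRK3ct as biosensor in HeLa cells; 30 min incubation with 2.5 μM peptide or none; BRET signal normalized to untreated; n = 3, S.E.M., one-way ANOVA.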

HeLa [13] = test: Modulation of Galphai in human HeLa cells assessed as hetero-trimer reassociation by measuring effect on phosphorylated Akt level at 2.5 uM incubated for 30 mins by immunoblotting analysis; format: cell-based
[14] = Modulation of Galphai in human HeLa cells assessed as increase in cAMP level incubated for 30 mins followed by forskolin stimulation measured after 30 mins by TR-FRET analysis; format: cell-based; conditions: 0.5 h
How it was run: (§4)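 Endpoint intracellular cAMP by TR-FRET (LANCE Ultra cAMP kit) in HeLa cells incubated with a range of peptide concentrations, then Fsk-stimulated or unstimulated; cAMP quantified against a cAMP standard curve.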

HeLa [15] = test: Modulation of Galphai in human HeLa cells assessed as increase in cAMP level at 2.5 uM incubated for 30 mins followed by forskolin stimulation measured after 30 mins by TR-FRET analysis relative to control; format: cell-based; conditions: filed as modulator, time 60.0 min; how it was run: as §4
HeLa [16] = test: Modulation of Galphai in human HeLa cells assessed as hetero-trimer reassociation by measuring decrease in free Galphai monomer level at 2.5 uM incubated for 30 mins by BRET analysis; format: cell-based; conditions: filed as modulator
How it was run: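 Gβγ release BRET: HeLa cells transfected with Venus-Gβ, Gγ and Rluc8-Gαi (500 ng each); peptide 2.5 μM 30 min RT; CTZ 10 μM added; BRET ratio from emission scan, AUC normalized to no-peptide; n = 3, S.E.M.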

[17] = target: T1, Guanine nucleotide-binding protein G(i) subunit alpha-1; test: Binding affinity to N-terminal 6His-tagged GMPPNP-bound Galphai1 (unknown origin) expressed in Escherichia coli BL21 (DE3) assessed as dissociation constant by SPR analysis; how it was run: as §2
NG108-15 [18] = test: Modulation of Galphai in DADLE/forskolin-stimulated NG108-15 cell membrane expressing human beta2-AR co-expressing […] receptor assessed as decrease in cAMP level at 10 uM relative to control; format: cell membranes; set-up: scale not given: the % may be the effect or the level left; how it was run: as §3

T1 sequence (P63096 whole entry): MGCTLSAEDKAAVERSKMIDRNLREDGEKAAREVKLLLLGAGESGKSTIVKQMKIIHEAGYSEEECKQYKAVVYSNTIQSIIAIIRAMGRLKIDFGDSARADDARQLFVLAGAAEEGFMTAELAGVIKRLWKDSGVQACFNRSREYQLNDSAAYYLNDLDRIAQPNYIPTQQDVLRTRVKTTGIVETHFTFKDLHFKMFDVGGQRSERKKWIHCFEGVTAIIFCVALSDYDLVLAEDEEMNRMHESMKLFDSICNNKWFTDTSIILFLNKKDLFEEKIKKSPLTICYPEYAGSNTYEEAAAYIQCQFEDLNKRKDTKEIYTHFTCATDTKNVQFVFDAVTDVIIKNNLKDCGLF

N=C(N)NCCC[C@@H]1NC(=O)CNC(=O)[C@H](CO)NC(=O)c2cc3cc(c2)C(=O)NC[C@@H](C(=O)N[C@@H](CCCCN)C(N)=O)NC(=O)[C@@H](Cc2cccc4ccccc24)NC(=O)[C@H](Cc2ccc(O)cc2)NC(=O)[C@@H](CCCCN)NC(=O)[C@@H](Cc2cccc4ccccc24)NC(=O)[C@H](CCCNC3=O)NC1=O
Activity (HeLa [1]): Non-Toxic | Activity (HeLa [2]; filed as modulator): Active | Kd [3]: 24.7 µM

CC[C@H](C)[C@@H]1NC(=O)[C@@H](Cc2cccc3ccccc23)NC(=O)c2cc3cc(c2)C(=O)NC[C@@H](C(=O)N[C@@H](CCCCN)C(N)=O)NC(=O)[C@@H](C)NC(=O)[C@@H](Cc2ccccc2)NC(=O)[C@H](CCCNC(=N)N)NC(=O)[C@H](C)NC(=O)[C@@H](CCCNC3=O)NC(=O)[C@@H](C(C)C)NC(=O)[C@@H](Cc2ccccc2)NC1=O
Activity (HeLa [4]): inactive | Activity (HeLa [5]): inactive | Activity (NG108-15 [6]; in the assay text read “delta-opioid receptor” for “mu-opioid receptor”): 30% | Activity (HeLa [7]): 10% | Activity (HeLa [8]): inactive | Activity (HeLa [9]): inactive | Activity (NG108-15 [10]): 30% | Activity (HeLa [1]): Non-Toxic | Stability [11]: Stable | Activity (HeLa [12]): Active | Kd [3]: 25.5 µM | Activity (HeLa [13]): inactive | IC50 [14]: 6.92 µM | Activity (HeLa [15]): Active | Activity (HeLa [16]): Active

NCCCC[C@H](NC(=O)[C@@H]1CNC(=O)c2cc3cc(c2)C(=O)N[C@H](Cc2cccc4ccccc24)C(=O)N[C@H](Cc2ccccc2)C(=O)N2CCC[C@@H]2C(=O)N[C@@H](CCCNC3=O)C(=O)N2CCC[C@@H]2C(=O)N[C@H](CCCCN)C(=O)N2CCC[C@@H]2C(=O)N[C@@H](Cc2ccc(O)cc2)C(=O)N1)C(N)=O
Activity (HeLa [4]): inactive | Activity (HeLa [1]): Non-Toxic | Kd [17]: 0.71 µM | Activity (HeLa [2]; filed as modulator): Active | Kd [3]: 5 µM | Activity (NG108-15 [18]; filed as modulator): 40%

CC[C@H](C)[C@@H]1NC(=O)c2cc3cc(c2)C(=O)NC[C@@H](C(=O)N[C@@H](CCCCN)C(N)=O)NC(=O)[C@H](Cc2c[nH]c4ccccc24)NC(=O)[C@@H](Cc2ccc4ccccc4c2)NC(=O)[C@@H](C(C)C)NC(=O)[C@H](CCCNC3=O)NC(=O)[C@@H](CC(N)=O)NC(=O)[C@@H](CC(C)C)NC1=O
Activity (NG108-15 [6]): inactive | Activity (HeLa [7]): inactive | Activity (NG108-15 [10]): inactive | Activity (HeLa [1]): Non-Toxic | Activity (HeLa [2]): inactive | Activity [3]: inactive | Activity (NG108-15 [18]): inactive
